We go through 21 compounds from article PMC4828293 (Bioorganic & medicinal chemistry, 2015).

Like-named read-outs stand apart in the source and are kept apart here.

The GI50 is the concentration that inhibits growth by half.

The subject of one assay is tubulin. The assay can be described thus: Inhibition of [3H]colchicine binding to tubulin. As to conditions: 1.0 μM tubulin, 5.0 μM [3H]colchicine.
For a further assay, the system named is SK-OV-3 (ovarian). The assay is described as follows: SRB cytotoxicity assay, SK-OV-3. The class given is cell-based, human. Particulars: SK-OV-3, 48 h, read-out: GI50 (μM) SRB assay SK-OV-3. The gist of the method:
(§1)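 Serial dilutions of the test compound were added to the cells for 48 h. Cells were then fixed with trichloroacetic acid, washed, dried and stained with sulforhodamine B. The dye was solubilised and read at 540 nm, normalised to 630 nm.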
For orientation: In SRB staining, fixed cells bind dye roughly in proportion to their protein.

In a further assay the test system is NCI-H460 (lung). The assay can be described thus: SRB cytotoxicity assay, NCI-H460. Particulars: NCI-H460, 48 h, read-out: GI50 (μM) SRB assay NCI-H460. The assay is classed as cell-based, human. The gist of the method:
as §1

The subject of a further assay is DU-145 (prostate). The assay is described as follows: SRB cytotoxicity assay, DU-145. The class given is cell-based, human. Particulars: DU-145, 48 h, read-out: GI50 (μM) SRB assay DU-145. The gist of the method: as §1
The subject of assay [1] is human cancer cell lines [SK-OV-3 (ovarian), NCI-H460 (lung), and DU-145 (prostate)]. The assay is described as follows: SRB cytotoxicity assay, panel of three human cancer cell lines. Particulars: read-out: GI50 against two of the three cell lines. The assay is classed as cell-based. The gist of the method:
as §1

Take `COc1ccc(/C=C\c2cc(OC)c(OC)c(OC)c2)cc1O` [CA4, combretastatin A-4, reference compound]: in the assay with tubulin (1 μM inhibitor), the “% Inhibition of colchicine binding ± SD” value was 84 ± 3%. The GI50 in the assay on SK-OV-3 (ovarian) (Homo sapiens) came to 0.00455 µM; in the assay on NCI-H460 (lung) (Homo sapiens) it was 0.00223 µM; in the assay on DU-145 (prostate) (Homo sapiens) it was 0.00327 µM.
Take `COc1ccc2c(c1OC)CCCC=C2c1ccccc1` [Compound 28, 3,4-Dimethoxy-9-phenyl-6,7-dihydro-5H-benzo[7]annulene]: the concentration for 50% growth inhibition (GI50) with SK-OV-3 (ovarian) (Homo sapiens) was 32.7 µM; in the assay with NCI-H460 (lung) (Homo sapiens) it was 37.5 µM; with DU-145 (prostate) (Homo sapiens), 89.3 µM.
On to `COc1ccc2c(c1)CCCC=C2c1cc(OC)c(OC)c(OC)c1` [Compound 29, 3-Methoxy-9-(3′,4′,5′-trimethoxyphenyl)-6,7-dihydro-5H-benzo[7]annulene], for which the “% Inhibition of colchicine binding ± SD” value with tubulin (1 μM inhibitor) was determined as 37 ± 5%; in the assay on tubulin (5 μM inhibitor), 72 ± 0.8%. For the same compound, the GI50 was 0.0516 µM in the assay with SK-OV-3 (ovarian) (Homo sapiens), 0.0527 µM in the assay with NCI-H460 (lung) (Homo sapiens) and 0.0619 µM in the assay on DU-145 (prostate) (Homo sapiens).
For the compound `COc1ccc2c(c1C)CCCC=C2c1cc(OC)c(OC)c(OC)c1` [Compound 30, 3-Methoxy-4-methyl-9-(3′,4′,5′-trimethoxyphenyl)-6,7-dihydro-5H-benzo[7]annulene], in the assay with tubulin (5 μM inhibitor), the “% Inhibition of colchicine binding ± SD” value is 65 ± 0.6 (5 μM) %. The GI50 in the assay on SK-OV-3 (ovarian) (Homo sapiens) stood at 0.33 µM; with NCI-H460 (lung) (Homo sapiens) it was 0.422 µM; with DU-145 (prostate) (Homo sapiens) it was 0.644 µM.
Take `CCc1c(OC)ccc2c1CCCC=C2c1cc(OC)c(OC)c(OC)c1` [Compound 31, 4-Ethyl-3-methoxy-9-(3′,4′,5′-trimethoxyphenyl)-6,7-dihydro-5H-benzo[7]annulene]: the GI50 in the assay with SK-OV-3 (ovarian) (Homo sapiens) is 0.568 µM; in the assay with NCI-H460 (lung) (Homo sapiens), 0.763 µM; with DU-145 (prostate) (Homo sapiens), 1.51 µM; in assay [1], below 1 µM.
For the compound `CCCc1c(OC)ccc2c1CCCC=C2c1cc(OC)c(OC)c(OC)c1` [Compound 32, 3-Methoxy-4-propyl-9-(3′,4′,5′-trimethoxyphenyl)-6,7-dihydro-5H-benzo[7]annulene], the GI50 in the assay on SK-OV-3 (ovarian) (Homo sapiens) amounted to 2.96 µM; in the assay on NCI-H460 (lung) (Homo sapiens), 3.32 µM; in the assay on DU-145 (prostate) (Homo sapiens), 6.03 µM.
Turning to `COc1ccc2c(c1OC)CCCC=C2c1cc(C(F)(F)F)cc(C(F)(F)F)c1` [Compound 34, 9-(3′,5′-Bis(trifluoromethyl)phenyl)-3,4-dimethoxy-6,7-dihydro-5H-benzo[7]annulene], the GI50 in the assay on SK-OV-3 (ovarian) (Homo sapiens) came to 31.1 µM; in the assay with NCI-H460 (lung) (Homo sapiens) it was 25.5 µM; in the assay with DU-145 (prostate) (Homo sapiens), 52.1 µM.
On to `COc1cc(C2=CCCCc3c2ccc(OC)c3OC)cc(OC)c1OC` [Compound 35, 3,4-Dimethoxy-9-(3′,4′,5′-trimethoxyphenyl)-6,7-dihydro-5H-benzo[7]annulene], for which the “% Inhibition of colchicine binding ± SD” value in the assay on tubulin (5 μM inhibitor) was found to be 30 ± 4%; with tubulin (50 μM inhibitor) it was 56 ± 4%. For the same compound, the GI50 turned out to be 0.277 µM in the assay on SK-OV-3 (ovarian) (Homo sapiens), 0.593 µM in the assay on NCI-H460 (lung) (Homo sapiens) and 0.708 µM in the assay on DU-145 (prostate) (Homo sapiens).
For `COc1ccc(C2=CCCCc3c2ccc(OC)c3OC)cc1` [Compound 36, 3,4-Dimethoxy-9-(4′-methoxyphenyl)-6,7-dihydro-5H-benzo[7]annulene], the concentration for 50% growth inhibition (GI50) in the assay on SK-OV-3 (ovarian) (Homo sapiens) turned out to be 20.5 µM; in the assay with NCI-H460 (lung) (Homo sapiens) it was 33.4 µM; in the assay on DU-145 (prostate) (Homo sapiens), 48.3 µM.
Consider `COc1ccc(C2=CCCCc3cc(OC)ccc32)cc1` [Compound 37, 3-Methoxy-9-(4′-methoxyphenyl)-6,7-dihydro-5H-benzo[7]annulene], for which the results for the concentration for 50% growth inhibition (GI50) with SK-OV-3 (ovarian) (Homo sapiens), with NCI-H460 (lung) (Homo sapiens) and with DU-145 (prostate) (Homo sapiens) were 40.7 µM, 57.7 µM and 68.7 µM, respectively.
Consider `COc1ccc2c(c1OC)CCCC=C2c1ccc(OC)c(OC)c1OC` [Compound 61, 3,4-Dimethoxy-9-(2′,3′,4′-trimethoxyphenyl)-6,7-dihydro-5H-benzo[7]annulene], for which the GI50 came out at 6.96 µM with SK-OV-3 (ovarian) (Homo sapiens), 10.5 µM in the assay with NCI-H460 (lung) (Homo sapiens) and 26.2 µM in the assay on DU-145 (prostate) (Homo sapiens).
With `COc1ccc2c(c1)CCCC=C2c1ccc(OC)c(OC)c1OC` [Compound 62, 3-Methoxy-9-(2′,3′,4′-trimethoxyphenyl)-6,7-dihydro-5H-benzo[7]annulene], the “% Inhibition of colchicine binding ± SD” value in the assay on tubulin (1 μM inhibitor) was 36 ± 5%; in the assay on tubulin (5 μM inhibitor), 69 ± 3%. In addition, the GI50 in the assay with SK-OV-3 (ovarian) (Homo sapiens) was determined as 0.0432 µM; in the assay on NCI-H460 (lung) (Homo sapiens) it was 0.12 µM; with DU-145 (prostate) (Homo sapiens), 0.0562 µM.
In the case of `COc1ccc2c(c1O)CCCC=C2c1ccccc1` [Compound 64, 3-Methoxy-9-phenyl-6,7-dihydro-5H-benzo[7]annulen-4-ol], the concentration for 50% growth inhibition (GI50) was 0.557 µM in the assay with SK-OV-3 (ovarian) (Homo sapiens), 0.652 µM with NCI-H460 (lung) (Homo sapiens), 4.4 µM in the assay with DU-145 (prostate) (Homo sapiens) and below 1 µM in assay [1].
For the compound `COc1ccc2c(c1O)CCCC=C2c1cc(C(F)(F)F)cc(C(F)(F)F)c1` [Compound 65, 9-(3′,5′-Bis(trifluoromethyl)phenyl)-3-methoxy-6,7-dihydro-5H-benzo[7]annulen-4-ol], the “% Inhibition of colchicine binding ± SD” value in the assay on tubulin (5 μM inhibitor) was determined as 8.5 ± 4%; with tubulin (50 μM inhibitor), 37 ± 5%. Moreover, the GI50 with SK-OV-3 (ovarian) (Homo sapiens) came to 4.81 µM; in the assay with NCI-H460 (lung) (Homo sapiens) it was 4.39 µM; with DU-145 (prostate) (Homo sapiens) it was 4.92 µM.
Turning to `Oc1ccc2c(c1O)CCCC=C2c1cc(C(F)(F)F)cc(C(F)(F)F)c1` [Compound 66, 9-(3′,5′-Bis(trifluoromethyl)phenyl)-6,7-dihydro-5H-benzo[7]annulene-3,4-diol], the GI50 in the assay with SK-OV-3 (ovarian) (Homo sapiens) is 16.8 µM; in the assay on NCI-H460 (lung) (Homo sapiens) it was 25 µM; in the assay with DU-145 (prostate) (Homo sapiens), 21.8 µM.
Regarding `COc1ccc(C2=CCCCc3c2ccc(OC)c3O)cc1` [Compound 67, 3-Methoxy-9-(4′-methoxyphenyl)-6,7-dihydro-5H-benzo[7]annulen-4-ol], the values for the 50% growth inhibitory concentration (GI50) with SK-OV-3 (ovarian) (Homo sapiens), with NCI-H460 (lung) (Homo sapiens) and in the assay on DU-145 (prostate) (Homo sapiens) were 18.4 µM, 10.6 µM and 8.59 µM, respectively.
On to `COc1cc(C2=CCCCc3cc(O)ccc32)cc(OC)c1OC` [Compound 68, 9-(3′,4′,5′-Trimethoxyphenyl)-6,7-dihydro-5H-benzo[7]annulen-3-ol], for which the “% Inhibition of colchicine binding ± SD” value in the assay with tubulin (5 μM inhibitor) is reported as 27 ± 5 (5 μM) %. Further, the concentration for 50% growth inhibition (GI50) in the assay with SK-OV-3 (ovarian) (Homo sapiens) is 0.527 µM; with NCI-H460 (lung) (Homo sapiens) it was 0.647 µM; in the assay on DU-145 (prostate) (Homo sapiens) it was 1.02 µM.
In the case of `COc1cc(C2=CCCCc3c2ccc(O)c3O)cc(OC)c1OC` [Compound 70, 9-(3′,4′,5′-Trimethoxyphenyl)-6,7-dihydro-5H-benzo[7]annulene-3,4-diol], the figures for the GI50 in the assay on SK-OV-3 (ovarian) (Homo sapiens), in the assay with NCI-H460 (lung) (Homo sapiens) and with DU-145 (prostate) (Homo sapiens) were 0.346 µM, 0.691 µM and 1.53 µM, respectively.
Take `COc1ccc2c(c1O)CCCC=C2c1ccc(OC)c(OC)c1OC` [Compound 71, 3-Methoxy-9-(2′,3, ′4′-trimethoxyphenyl)-6,7-dihydro-5H-benzo[7]annulen-4-ol]: the concentration for 50% growth inhibition (GI50) in the assay with SK-OV-3 (ovarian) (average of n ≥ 3) turned out to be 3.53 µM; in the assay on NCI-H460 (lung) (average of n ≥ 3), 4.24 µM; in the assay on DU-145 (prostate) (average of n ≥ 3) it was 7.54 µM.
`COc1ccc2c(c1O)CCCCC2c1cc(OC)c(OC)c(OC)c1` (stereo not drawn) [Compound 72, 2-Methoxy-5-(3′,4′,5′-trimethoxyphenyl)-6,7,8,9-tetrahydro-5H-benzo[7]annulen-1-ol]: the “% Inhibition of colchicine binding ± SD” value in the assay with tubulin (1 μM inhibitor) was 21 ± 0.9%; in the assay with tubulin (5 μM inhibitor), 67 ± 0.6%. Besides, the results for the GI50 in the assay with SK-OV-3 (ovarian) (Homo sapiens), in the assay on NCI-H460 (lung) (Homo sapiens) and in the assay on DU-145 (prostate) (Homo sapiens) were 0.408 µM, 0.141 µM and 0.57 µM, respectively.
As to `COc1ccc2c(c1OP(=O)(O)O)CCCC=C2c1cc(C(F)(F)F)cc(C(F)(F)F)c1` [Compound 74, 9-(3′,5′-Bis(trifluoromethyl)phenyl)-3-methoxy-6,7-dihydro-5H-benzo[7]annulen-4-yl disodium phosphate], the GI50 amounted to 17.2 µM in the assay with SK-OV-3 (ovarian) (average of n ≥ 3), 16.3 µM in the assay on NCI-H460 (lung) (average of n ≥ 3) and 17.5 µM in the assay on DU-145 (prostate) (average of n ≥ 3).
